ChEMBL document CHEMBL1145917, “Neurosteroid analogues. 9. Conformationally constrained pregnanes: structure-activity studies of 13,24-cyclo-18,21-dinorcholane analogues of the GABA modulatory and anesthetic steroids (3alpha,5alpha)- and (3alpha,5beta)-3-hydroxypregnan-20-one” (J Med Chem, 2003)

How the values were obtained:
[1] = target: T1, GABA-A receptor; alpha-1/beta-2/gamma-2 (Rattus norvegicus) (UniProt P18508+P62813+P63138); experiment: In vitro current effect against rat GABA receptor alpha-1-beta-2-gamma-2 subunits expressed in Xenopus laevis oocytes at 1 uM (ratio +/- compound); assay type: cell-based; conditions: Oocyte
Method in brief: (§1)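 Two-electrode voltage clamp at -70 mV, 2–5 days after injecting rat α1, β2 and γ2L cRNA (20–40 ng total, equal parts) into defolliculated stage V–VI oocytes held at 18 °C in ND96. Compound was co-applied with 2 μM GABA for 20 s and peak current measured. Value is the ratio of current with/without compound, from at least four oocytes.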

[2] = Loss of righting reflex in Xenopus laevis tadpole.; assay type: functional, frog; conditions: Amphibia, read-out: ED50 (the source's name)
Method in brief: (§2)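 Groups of 10 early pre-limb-bud X. laevis tadpoles were placed in 100 mL oxygenated Ringer's containing compound at various concentrations. Compound came from a 10 mM DMSO stock, about 0.1% DMSO final. Loss of righting and loss of swimming responses were scored. EC50 and Hill coefficient n were taken from a Hill equation fit.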

[3] = Loss of swimming behavior in Xenopus laevis tadpole.; assay type: functional, frog; conditions: Amphibia, read-out: ED50 (the source's name); method in brief: as §2
[4] = target: GABA-A receptor; anion channel; experiment: Non-competitive displacement of [35S]TBPS from picrotoxin binding site found in heterogeneous Gamma-aminobutyric acid A receptor in rat brain membranes.; assay type: cell membranes
Method in brief: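 Rat brain membranes (washed P2, 0.5 mg/mL final protein) incubated 2 h at room temperature with 5 μM GABA, 2 nM [35S]TBPS and steroid from DMSO (final 1 nM–10 μM) in 200 mM NaCl/50 mM potassium phosphate, pH 7.4. Nonspecific binding defined with 200 μM picrotoxinin. Filtration, scintillation counting, Hill fit for IC50. Triplicate points, two or three curves per steroid.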

[5] = target: T1, GABA-A receptor; alpha-1/beta-2/gamma-2 (Rattus norvegicus); experiment: In vitro current effect against rat GABA receptor alpha-1-beta-2-gamma-2 subunits expressed in Xenopus laevis oocytes at 10 uM (ratio +/- compound); assay type: cell-based; conditions: Oocyte; method in brief: as §1
[6] = target: T1, GABA-A receptor; alpha-1/beta-2/gamma-2 (Rattus norvegicus); experiment: In vitro direct current effect against rat GABA receptor alpha-1-beta-2-gamma-2 subunits expressed in Xenopus laevis oocytes at 10 uM (ratio +/- compound, without GABA); assay type: cell-based; conditions: Oocyte
Method in brief: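 Same oocyte α1β2γ2L voltage-clamp setup at -70 mV, with peak current over 20 s applications. Compound was applied at 10 μM without GABA. Directly gated current is expressed as a ratio to the current evoked by 2 μM GABA, from at least four oocytes.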

[7] = Hill coefficient for loss of swimming response.; assay type: functional; method in brief: as §2
[8] = target: T1, GABA-A receptor; alpha-1/beta-2/gamma-2 (Rattus norvegicus); experiment: In vitro current effect against rat GABA receptor alpha-1-beta-2-gamma-2 subunits expressed in Xenopus laevis oocytes at 0.1 uM (ratio +/- compound); assay type: cell-based; conditions: Oocyte; method in brief: as §1
[9] = Hill coefficient for displacement of [35S]TBPS.; assay type: functional
Method in brief: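 Rat brain membrane P2 fraction washed three times in 200 mM NaCl / 50 mM potassium phosphate, pH 7.4. Assay used 0.5 mg/mL protein, 5 μM GABA, 2 nM [35S]TBPS and steroid at 1 nM–10 μM final (0.5% DMSO), 2 h at room temperature, then filtration and scintillation counting. Nonspecific binding was taken with 200 μM picrotoxinin. Triplicate points, 2–3 curves per steroid; Hill equation fit gives n.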

[10] = Hill coefficient for loss of righting response.; assay type: functional; method in brief: as §2

Structure (SMILES)	Ratio [1]	EC50 [2]	EC50 [3]	IC50 [4]	Ratio [5]	Ratio [6]	nHill [7]	Ratio [8]	nHill [9]	nHill [10]
C[C@]12CC[C@@H](O)C[C@@H]1CC[C@@H]1[C@@H]2CC[C@]23C(=O)C=CC[C@H]2CC[C@@H]13	8.33	1200 nM	2660 nM	197 nM	9.45	0.07	-24.2	1.98	1.03	–
CC(=O)[C@H]1CC[C@H]2[C@@H]3CC[C@@H]4C[C@H](O)CC[C@]4(C)[C@H]3CC[C@]12C [ELTANOLONE]	2.82	63 nM	300 nM	–	9.77	0.06	-6.93	1.2	0.57	-1.54
C[C@]12CC[C@@H](O)C[C@H]1CC[C@H]1[C@@H]3CCC4CC(=O)CC[C@@]43CC[C@@H]12 (stereo partly drawn)	1.11	2470 nM	9430 nM	3230 nM	2.65	-0.1	-18.7	0.97	0.73	-1.86
C[C@]12CC[C@@H](O)C[C@H]1CC[C@H]1[C@@H]3CCC4CCC(=O)C[C@@]43CC[C@@H]12 (stereo partly drawn)	1.03	1440 nM	3550 nM	899 nM	3.17	0.01	-17.5	0.97	0.89	-3.02
C[C@]12CC[C@@H](O)C[C@@H]1CC[C@H]1C3CCC4C(=O)C=CC[C@@]43CC[C@@H]12 (single isomer, unassigned)	5.87	3380 nM	–	373 nM	9.07	0.72	–	1.49	1.17	-2.79
C[C@]12CC[C@@H](O)C[C@@H]1CC[C@@H]1[C@@H]2CC[C@]23C=CC(=O)C[C@H]2CC[C@@H]13	1.54	730 nM	5480 nM	1260 nM	5.07	-0.04	-33.5	1.12	1	-1.57
C[C@]12CC[C@@H](O)C[C@H]1CC[C@@H]1[C@@H]2CC[C@]23C=CC(=O)C[C@H]2CC[C@@H]13	1.8	560 nM	5480 nM	4750 nM	4.44	0.26	-33.5	1.87	0.95	-1.5
C[C@]12CC[C@@H](O)C[C@H]1CC[C@H]1C3CCC4C(=O)C=CC[C@@]43CC[C@@H]12 (single isomer, unassigned)	1.17	2560 nM	8950 nM	1570 nM	2.34	0.11	-19.8	1.07	1.15	-1.59
C[C@]12CC[C@@H](O)C[C@@H]1CC[C@@H]1[C@@H]2CC[C@]23C(=O)CCCC2CC[C@@H]13 (stereo partly drawn)	3.05	320 nM	1730 nM	301 nM	10.7	0.39	-36.5	1.22	1.01	-1.75
C[C@]12CC[C@@H](O)C[C@@H]1CC[C@H]1[C@@H]3CCC4C(=O)CCC[C@@]43CC[C@@H]12 (stereo partly drawn)	1.44	1360 nM	5450 nM	514 nM	2.28	0	-33.5	1.01	0.84	-2.51
C[C@]12CC[C@@H](O)C[C@@H]1CC[C@H]1[C@@H]3CCC4CC(=O)CC[C@@]43CC[C@@H]12 (stereo partly drawn)	1.61	2370 nM	–	1440 nM	2.93	0.06	–	1.3	0.95	-2.02
C[C@]12CC[C@@H](O)C[C@@H]1CC[C@H]1[C@@H]3CCC4CCC(=O)C[C@@]43CC[C@@H]12 (stereo partly drawn)	1.64	1120 nM	3580 nM	334 nM	6.49	0.32	-16.7	1.39	1.14	-1.75
C[C@]12CC[C@@H](O)C[C@H]1CC[C@H]1[C@@H]3CCC4C(=O)CCC[C@@]43CC[C@@H]12 (stereo partly drawn)	1.12	940 nM	5480 nM	1780 nM	1.51	-0.25	-33.5	0.93	1.36	-1.23
C[C@]12CC[C@@H](O)C[C@H]1CC[C@@H]1[C@@H]2CC[C@]23C(=O)C=CC[C@H]2CC[C@@H]13	3.15	400 nM	1000 nM	105 nM	21.4	0.2	-18.6	1.36	0.9	-4.97
CC(=O)[C@H]1CC[C@H]2[C@@H]3CC[C@H]4C[C@H](O)CC[C@]4(C)[C@H]3CC[C@]12C [BREXANOLONE]	3.89	420 nM	5500 nM	–	9.65	0.37	-7.5	1.26	0.89	-1.83
C[C@]12CC[C@@H](O)C[C@H]1CC[C@@H]1[C@@H]2CC[C@]23C(=O)CCCC2CC[C@@H]13 (stereo partly drawn)	3.45	40 nM	890 nM	329 nM	10.4	0.04	-18.2	1.26	0.95	-4.97
C[C@]12CC[C@@H](O)C[C@H]1CC[C@H]1[C@@H]3CCC4C=CC(=O)C[C@@]43CC[C@@H]12 (stereo partly drawn)	1.83	1050 nM	2720 nM	268 nM	4.5	-0.02	-22.1	1.07	0.64	-16.6
C[C@]12CC[C@@H](O)C[C@@H]1CC[C@H]1[C@@H]3CCC4C=CC(=O)C[C@@]43CC[C@@H]12 (stereo partly drawn)	5.53	1280 nM	10000 nM	243 nM	16.6	0.35	-17	1.59	0.89	-1.16
